System: U2OS
Assay: Multiplex assay against U2OS
Type: toxicity, cell-based
Settings: human
How it was run: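 Live cells carried four stains from seeding: Hoechst33342, BioTracker Green Microtubule Cytoskeleton Dye, MitoTracker Red and Annexin V Alexa Fluor 680. They were imaged on a CQ1 microscope at 37°C and 5% CO2 after compound addition. Using CellPathfinder machine-learning gating, cells were split into Hoechst high-intensity objects or normal cells, normal cells into healthy, pyknosed or fragmented nuclei, and pyknosed cells into mitotic or apoptotic; tubulin, mitochondrial-mass and membrane-permeability phenotypes are per cents of healthy-nucleus cells.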

[1] = 12 h, 1 µM, compound concentration 1 uM, replicate 1
[2] = 12 h, 1 µM, compound concentration 1 uM, replicate 2
[3] = 12 h, 10 µM, compound concentration 10 uM, replicate 1
[4] = 12 h, 10 µM, compound concentration 10 uM, replicate 2
[5] = 24 h, 1 µM, compound concentration 1 uM, replicate 1
[6] = 24 h, 1 µM, compound concentration 1 uM, replicate 2
[7] = 24 h, 10 µM, compound concentration 10 uM, replicate 1
[8] = 24 h, 10 µM, compound concentration 10 uM, replicate 2
[9] = 48 h, 1 µM, compound concentration 1 uM, replicate 1
[10] = 48 h, 1 µM, compound concentration 1 uM, replicate 2
[11] = 48 h, 10 µM, compound concentration 10 uM, replicate 1
[12] = 48 h, 10 µM, compound concentration 10 uM, replicate 2

## Cc1ccc(C(=O)Nc2cccc(C(F)(F)F)c2)cc1Nc1nc(-c2cccnc2)nc2c1cnn2C
[1]
  Population Apoptotic (%): 41%
  Population Fragmented Nuclei (%): 18%
  Population Healthy Nuclei (%): 63%
  Population Hoechst High Intensity Objects (%): 10%
  Population Membrane Permeable-Phenotype (%): 8%
  Population Mitochondria Different-Phenotype (%): 12%
  Population Mitotic Cells (%): 58%
  Population Normal (%): 89%
  Population Pyknosed Nuclei (%): 18%
  Population Tubulin-Different-Phenotype (%): 13%
  Total Cell Count: 151
[2]
  Population Apoptotic (%): 50%
  Population Fragmented Nuclei (%): 14%
  Population Healthy Nuclei (%): 73%
  Population Hoechst High Intensity Objects (%): 3%
  Population Membrane Permeable-Phenotype (%): 6%
  Population Mitochondria Different-Phenotype (%): 25%
  Population Mitotic Cells (%): 50%
  Population Normal (%): 96%
  Population Pyknosed Nuclei (%): 12%
  Population Tubulin-Different-Phenotype (%): 14%
  Total Cell Count: 101
[3]
  Population Apoptotic (%): 69%
  Population Fragmented Nuclei (%): 13%
  Population Healthy Nuclei (%): 48%
  Population Hoechst High Intensity Objects (%): 6%
  Population Membrane Permeable-Phenotype (%): 53%
  Population Mitochondria Different-Phenotype (%): 87%
  Population Mitotic Cells (%): 30%
  Population Normal (%): 93%
  Population Pyknosed Nuclei (%): 38%
  Population Tubulin-Different-Phenotype (%): 98%
  Total Cell Count: 147
[4]
  Population Apoptotic (%): 61%
  Population Fragmented Nuclei (%): 18%
  Population Healthy Nuclei (%): 42%
  Population Hoechst High Intensity Objects (%): 8%
  Population Membrane Permeable-Phenotype (%): 78%
  Population Mitochondria Different-Phenotype (%): 92%
  Population Mitotic Cells (%): 38%
  Population Normal (%): 91%
  Population Pyknosed Nuclei (%): 39%
  Population Tubulin-Different-Phenotype (%): 100%
  Total Cell Count: 66
[5]
  Population Apoptotic (%): 42%
  Population Fragmented Nuclei (%): 10%
  Population Healthy Nuclei (%): 75%
  Population Hoechst High Intensity Objects (%): 9%
  Population Membrane Permeable-Phenotype (%): 2%
  Population Mitochondria Different-Phenotype (%): 14%
  Population Mitotic Cells (%): 57%
  Population Normal (%): 90%
  Population Pyknosed Nuclei (%): 13%
  Population Tubulin-Different-Phenotype (%): 8%
  Total Cell Count: 153
[6]
  Population Apoptotic (%): 27%
  Population Fragmented Nuclei (%): 12%
  Population Healthy Nuclei (%): 72%
  Population Hoechst High Intensity Objects (%): 3%
  Population Membrane Permeable-Phenotype (%): 7%
  Population Mitochondria Different-Phenotype (%): 29%
  Population Mitotic Cells (%): 72%
  Population Normal (%): 96%
  Population Pyknosed Nuclei (%): 14%
  Population Tubulin-Different-Phenotype (%): 16%
  Total Cell Count: 101
[7]
  Population Healthy Nuclei (%): 16%
  Population Hoechst High Intensity Objects (%): 4%
  Population Membrane Permeable-Phenotype (%): 80%
  Population Mitochondria Different-Phenotype (%): 100%
  Population Mitotic Cells (%): 10%
  Population Normal (%): 95%
  Population Pyknosed Nuclei (%): 57%
  Total Cell Count: 166
[8]
  Population Apoptotic (%): 90%
  Population Fragmented Nuclei (%): 26%
  Population Healthy Nuclei (%): 11%
  Population Hoechst High Intensity Objects (%): 20%
  Population Membrane Permeable-Phenotype (%): 100%
  Population Mitochondria Different-Phenotype (%): 75%
  Population Mitotic Cells (%): 9%
  Population Normal (%): 79%
  Population Pyknosed Nuclei (%): 61%
  Population Tubulin-Different-Phenotype (%): 100%
  Total Cell Count: 77
[9]
  Population Apoptotic (%): 58%
  Population Fragmented Nuclei (%): 11%
  Population Healthy Nuclei (%): 80%
  Population Hoechst High Intensity Objects (%): 4%
  Population Membrane Permeable-Phenotype (%): 6%
  Population Mitochondria Different-Phenotype (%): 22%
  Population Mitotic Cells (%): 41%
  Population Normal (%): 95%
  Population Pyknosed Nuclei (%): 8%
  Population Tubulin-Different-Phenotype (%): 10%
  Total Cell Count: 140
[10]
  Population Apoptotic (%): 70%
  Population Fragmented Nuclei (%): 7%
  Population Healthy Nuclei (%): 78%
  Population Hoechst High Intensity Objects (%): 10%
  Population Membrane Permeable-Phenotype (%): 11%
  Population Mitochondria Different-Phenotype (%): 29%
  Population Mitotic Cells (%): 30%
  Population Normal (%): 89%
  Population Pyknosed Nuclei (%): 14%
  Population Tubulin-Different-Phenotype (%): 22%
  Total Cell Count: 93
[11]
  Population Apoptotic (%): 96%
  Population Fragmented Nuclei (%): 35%
  Population Healthy Nuclei (%): 10%
  Population Hoechst High Intensity Objects (%): 10%
  Population Membrane Permeable-Phenotype (%): 100%
  Population Mitochondria Different-Phenotype (%): 100%
  Population Mitotic Cells (%): 3%
  Population Normal (%): 90%
  Population Pyknosed Nuclei (%): 54%
  Population Tubulin-Different-Phenotype (%): 100%
  Total Cell Count: 219
[12]
  Population Apoptotic (%): 100%
  Population Fragmented Nuclei (%): 25%
  Population Healthy Nuclei (%): 21%
  Population Hoechst High Intensity Objects (%): 28%
  Population Mitotic Cells (%): 0%
  Population Normal (%): 71%
  Population Pyknosed Nuclei (%): 53%
  Total Cell Count: 77

## NC(=O)c1cccc(-c2cc(Nc3ccc(OC(F)(F)F)cc3)ncn2)c1
[1]
  Population Apoptotic (%): 27%
  Population Fragmented Nuclei (%): 5%
  Population Healthy Nuclei (%): 89%
  Population Hoechst High Intensity Objects (%): 1%
  Population Membrane Permeable-Phenotype (%): 8%
  Population Mitochondria Different-Phenotype (%): 24%
  Population Mitotic Cells (%): 72%
  Population Normal (%): 98%
  Population Pyknosed Nuclei (%): 5%
  Population Tubulin-Different-Phenotype (%): 25%
  Total Cell Count: 640
[2]
  Population Apoptotic (%): 0%
  Population Fragmented Nuclei (%): 16%
  Population Healthy Nuclei (%): 81%
  Population Hoechst High Intensity Objects (%): 16%
  Population Membrane Permeable-Phenotype (%): 13%
  Population Mitochondria Different-Phenotype (%): 36%
  Population Mitotic Cells (%): 100%
  Population Normal (%): 84%
  Population Pyknosed Nuclei (%): 1%
  Population Tubulin-Different-Phenotype (%): 29%
  Total Cell Count: 738
[3]
  Population Apoptotic (%): 56%
  Population Fragmented Nuclei (%): 5%
  Population Healthy Nuclei (%): 86%
  Population Hoechst High Intensity Objects (%): 3%
  Population Membrane Permeable-Phenotype (%): 7%
  Population Mitochondria Different-Phenotype (%): 26%
  Population Mitotic Cells (%): 43%
  Population Normal (%): 96%
  Population Tubulin-Different-Phenotype (%): 16%
  Total Cell Count: 201
[4]
  Population Apoptotic (%): 45%
  Population Fragmented Nuclei (%): 4%
  Population Healthy Nuclei (%): 87%
  Population Hoechst High Intensity Objects (%): 9%
  Population Membrane Permeable-Phenotype (%): 12%
  Population Mitochondria Different-Phenotype (%): 24%
  Population Mitotic Cells (%): 54%
  Population Normal (%): 90%
  Population Pyknosed Nuclei (%): 8%
  Population Tubulin-Different-Phenotype (%): 13%
  Total Cell Count: 125
[5]
  Population Apoptotic (%): 27%
  Population Fragmented Nuclei (%): 2%
  Population Healthy Nuclei (%): 93%
  Population Hoechst High Intensity Objects (%): 0%
  Population Membrane Permeable-Phenotype (%): 3%
  Population Mitochondria Different-Phenotype (%): 23%
  Population Mitotic Cells (%): 72%
  Population Normal (%): 99%
  Population Tubulin-Different-Phenotype (%): 31%
  Total Cell Count: 576
[6]
  Population Apoptotic (%): 20%
  Population Fragmented Nuclei (%): 8%
  Population Healthy Nuclei (%): 87%
  Population Hoechst High Intensity Objects (%): 6%
  Population Membrane Permeable-Phenotype (%): 14%
  Population Mitochondria Different-Phenotype (%): 42%
  Population Mitotic Cells (%): 80%
  Population Normal (%): 93%
  Population Pyknosed Nuclei (%): 3%
  Population Tubulin-Different-Phenotype (%): 44%
  Total Cell Count: 747
[7]
  Population Apoptotic (%): 16%
  Population Fragmented Nuclei (%): 6%
  Population Healthy Nuclei (%): 90%
  Population Hoechst High Intensity Objects (%): 0%
  Population Membrane Permeable-Phenotype (%): 5%
  Population Mitochondria Different-Phenotype (%): 19%
  Population Mitotic Cells (%): 83%
  Population Normal (%): 99%
  Population Pyknosed Nuclei (%): 4%
  Population Tubulin-Different-Phenotype (%): 20%
  Total Cell Count: 281
[8]
  Population Apoptotic (%): 14%
  Population Fragmented Nuclei (%): 4%
  Population Healthy Nuclei (%): 88%
  Population Hoechst High Intensity Objects (%): 7%
  Population Membrane Permeable-Phenotype (%): 8%
  Population Mitochondria Different-Phenotype (%): 25%
  Population Mitotic Cells (%): 85%
  Population Normal (%): 92%
  Population Pyknosed Nuclei (%): 7%
  Population Tubulin-Different-Phenotype (%): 19%
  Total Cell Count: 145

Source: ChEMBL document CHEMBL4689842, “EUbOPEN Chemogenomics Library wave 1” (2021)
